Source: PubChem BioAssay
PKA-R2B activ: PKA-R2B complex activation; P22694+P31323; PKA-R2B holoenzyme dissociation, Cy5-IP20 fluorescence polarization; R2B truncated from residue 108, S112A mutant; 0% DMSO only, 100% 113 µM cGMP; AID 504700; activation, % at 11.4 µM; 0.079% of 340,000 active;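 active = activation above a cutoff set at the mean over all compounds plus 3 SD, cut at about 18% in these data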;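 also: higher means more holoenzyme dissociation and a rise in polarization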
S100A4 inh HTS: inhibitors of human S100A4 binding to myosin IIA peptide. 0.14% of 360,000 active. P26447. inhibition, % at 10.7 µM. S100A4/TAMRA-MyoIIA peptide fluorescence polarization. AID 652163;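 active = mean inhibition of at least 70% across replicates, with every replicate also reaching that level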
Target sequence (P26447 whole entry, looked up): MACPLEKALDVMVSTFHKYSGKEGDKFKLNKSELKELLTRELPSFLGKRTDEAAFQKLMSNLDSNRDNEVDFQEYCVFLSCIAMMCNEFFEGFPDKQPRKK
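Test system: S100A4 monomer protein; Medium: HEPES pH 7.2 with CaCl2, KCl, NaCl, DTT, Triton; Probe or stimulus: TAMRA-labelled myosin IIA heavy-chain peptide probe, 5 nM; Doses: one dose per compound; Times: polarization read 5 min after assay mix addition, stable 5–60 min; Benchmarks: neutral control DMSO, positive control TFP.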
PKA-R1A activ: activates the PKA-R1A holoenzyme complex; P00514+P68181; PKA-R1A dissociation, Cy5-IP20 fluorescence polarization; scaled: DMSO 0%, 113 µM cGMP 100%; activation, % at 11.4 µM; 0.083% of 340,000 active; AID 504707;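 active = percent activation above the mean of all tested compounds plus 3 SD, cut at about 19% in these data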;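 also: higher means more PKAc released from R1A so a rise in polarization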
SIRT5 block: sirtuin-5 (human) deacylase inhibition; Purified SirT5, succinyl-peptide AMC, trypsin-coupled fluorescence; inhibition, % at 15 µM; 1.1% of 330,000 active; in the data active = inhibition above about 15%
Target sequence (Q9NXA8 whole entry, looked up): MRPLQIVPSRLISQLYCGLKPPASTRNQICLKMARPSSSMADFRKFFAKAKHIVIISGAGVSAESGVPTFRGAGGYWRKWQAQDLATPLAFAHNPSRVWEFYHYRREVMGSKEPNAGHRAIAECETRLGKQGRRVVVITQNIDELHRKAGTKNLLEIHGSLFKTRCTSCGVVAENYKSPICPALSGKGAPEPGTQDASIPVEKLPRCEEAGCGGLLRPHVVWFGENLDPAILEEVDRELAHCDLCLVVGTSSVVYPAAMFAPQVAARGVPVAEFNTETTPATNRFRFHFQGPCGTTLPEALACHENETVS
CRFR2-BP antag: blocks CRF-induced signaling of the CRF-BP/CRF-R2 complex; 0.59% of 350,000 active; AID 588475; inhibition, % at 11.8 µM; HEK293 CRF-R2/CRF-BP, CRF-induced calcium fluorescence;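 active = inhibition of the ligand-induced calcium signal above about 50% at the single tested concentration, limit read from the data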
Starred values were filed as active, the others as inactive; x = no result given; + = active, no number. Compounds with a hit are over-represented: about 1.5% of the library has one in this group of screens.

SMILES	PKA-R2B activ	S100A4 inh HTS	PKA-R1A activ	SIRT5 block	CRFR2-BP antag
COc1cccc(C#Cc2ccc([C@H]3[C@@H](CO)N4C(=O)CN(C(=O)c5ccncc5)C[C@H]34)cc2)c1	x	9	x	2	x
CCC(=O)OCc1c(C(F)(F)F)nn(C)c1Sc1ccc(F)cc1	-9	x	-11	x	51*
O=C(NCC[C@H]1CC[C@H](NC(=O)C2CCCCC2)[C@H](CO)O1)c1ccc(F)cc1	x	-4	x	-1	x
COc1ccc2c(c1)CCC1=C2NC(=S)NC1c1ccc(N(C)C)cc1 (stereo not drawn)	-5	-4	5	15*	1
C[C@H](CO)N1C[C@H](C)[C@@H](CN(C)S(C)(=O)=O)Oc2ccc(NC(=O)Nc3ccc(C(F)(F)F)cc3)cc2CC1=O	x	-8	x	x	x
CCOC(=O)C1CCCN(C2CC(=O)N(c3ccc(N4C(=O)CC(N5CCCC(C(=O)OCC)C5)C4=O)cc3)C2=O)C1 (stereo not drawn)	11	x	7	x	-8
O=Cc1cn(-c2ccccc2)nc1-c1ccc2c(c1)OCCO2	0	x	-14	x	61*
C[C@@H]1CN([C@@H](C)CO)C(=O)Cc2cc(NC(=O)CCC(F)(F)F)ccc2O[C@H]1CN(C)Cc1ccc(Oc2ccccc2)cc1	x	x	x	22*	x
O=C1C(=Cc2cn(-c3ccccc3)nc2-c2ccc(OCc3ccc(Cl)cc3)cc2)SC(=S)N1CCS(=O)(=O)O	x	-10	x	37*	x
C=CCSc1nnc(NC(=O)c2cn(CC)c3nc(C)ccc3c2=O)s1	4	-21	-3	20*	11
C/C(=N/NC(=O)c1ccc(C)s1)c1cccc(NC(=O)c2ccoc2C)c1	-2	1	-14	17*	-10
C[C@@H]1CN([C@@H](C)CO)S(=O)(=O)c2ccc(C#C[C@@H](C)O)cc2O[C@@H]1CN(C)C(=O)C1CC1	x	68	x	4	x
Cc1ccc2nc3c(c(Nc4ccc(O)cc4)c2c1)CCC3	-2	-4	0	-3	-19
CCN1CCS/C1=C\C=C\C1=[N+](CC)CCS1	0	3	-3	18*	-5
CCOc1cc(/C=C2\SC(N)=NC2=O)ccc1O	2	-5	0	-1	0
CC(C)CC#Cc1ccc2c(c1)O[C@@H](CN(C)C(=O)NC1CCCC1)[C@@H](C)CN([C@@H](C)CO)S2(=O)=O	x	2	x	16*	x
C/C(=C\c1ccccc1)CN1CCC(C(=O)N2CCCCC2)CC1	-8	-1	5	-10	96*
CC(C)C[C@H](NC(=O)c1nc[nH]c1C(=O)NC1CCNCC1)C(=O)OC(C)(C)C	4	2	-1	17*	-3
O=C(Nc1nccs1)c1cc2cc(Cl)ccc2oc1=O	5	1	0	21*	3
O=C(NCCCn1ccnc1)c1ccc(NS(=O)(=O)c2ccc(Cl)c(Cl)c2)cc1	-2	7	4	20*	1
O=C(COC(=O)/C=C/c1cccs1)Nc1cccc(S(=O)(=O)N2CCCC2)c1	-6	-9	13	15*	-1
Cc1cccc(C)c1-c1ccc(CN2C(CC(C)C)C(=O)N(Cc3cn(CC4CCCCC4)nn3)CCS2(=O)=O)cc1 (stereo not drawn)	5	3	-5	-3	-7
Cc1ccc(S(=O)(=O)N[C@@H](CO)C(=O)N[C@@H](Cc2ccc(O)cc2)C(=O)O)cc1	10	-4	3	21*	2
COc1ccc(CN(C)C[C@@H]2Oc3ccc(NC(=O)CCCN(C)C)cc3C(=O)N([C@H](C)CO)C[C@H]2C)cc1	x	-3	x	-1	x
Cc1ccc(CSc2nnc(C(F)(F)F)n2Cc2ccc(F)cc2)cc1	1	-3	3	-3	-1
CC=Cc1ccc2n(c1=O)C[C@@H]1[C@@H](CO)[C@H](C(=O)NC3CCCC3)N(CCC)[C@H]21 (mixture of isomers)	x	20	x	15*	x
Cc1c(C(=O)N2CC(C(=O)N3CCCCC3)Oc3ccccc32)oc2ccccc12 (stereo not drawn)	-7	15	-5	8	75*
CCCS(=O)(=O)NC(=O)C1(C)CCN(C(=O)c2cccs2)C1 (stereo not drawn)	x	-5	x	20*	x
C[C@@H]1CCCCO[C@H](CN(C)Cc2ccc(C(F)(F)F)cc2)[C@@H](C)CN([C@@H](C)CO)C(=O)c2cc(NS(=O)(=O)c3ccccc3)ccc2O1	x	-15	x	20*	x
